Sampled rows, rich in hits. Any-hit rate of the full collection: about 1.7%.
FN deposition inh: inhibitors of fibronectin matrix deposition, primary screen, AH1F cells, Alexa488-fibronectin fluorescence, plate reader | inhibition, % at 12.6 µM | AH1F fibroblasts, overnight | 0.086% of 350,000 active;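 active = mean inhibition across replicates of 30% or more, regardless of how many single replicates reach that level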;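 also: positive control wells lacked labelled fibronectin entirely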
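Measured by – fluorescence 485/525 nm · System – AH1F fibroblast monolayer, labelled fibronectin deposition · Amount – 10000 cells per well · Buffer or medium – serum-reduced DMEM (2% serum) · Doses – single dose, pinned · Also added – fluorescent fibronectin at 24 nM final · Schedule – 1 h cell attachment, overnight exposure to compound and label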
PglD inh: C. jejuni PglD acetyltransferase inhibitors, primary screen, biochemical, DTNB colorimetric, single point; purified PglD enzyme, DTNB colorimetric CoA detection; inhibition, % at 12.5 µM; 0.098% of 360,000 active; AID 602405, 2012; in the data active = inhibition above about 16%, passing the limit was not always enough
Rtt109 Vps75: inhibitors of C. albicans Rtt109/Vps75 HAT, primary screen, biochemical, ThioGlo CoA-SH fluorescence, plate reader | Histone acetyltransferase RTT109 (Candida albicans (strain SC5314 / ATCC MYA-2876)), … | purified Rtt109/Vps75, 4 h | inhibition, % at 34.9 µM | 0.16% of 330,000 active;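 active = inhibition of at least 50% in every replicate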
Target sequence (Q5AAJ8 whole entry, looked up): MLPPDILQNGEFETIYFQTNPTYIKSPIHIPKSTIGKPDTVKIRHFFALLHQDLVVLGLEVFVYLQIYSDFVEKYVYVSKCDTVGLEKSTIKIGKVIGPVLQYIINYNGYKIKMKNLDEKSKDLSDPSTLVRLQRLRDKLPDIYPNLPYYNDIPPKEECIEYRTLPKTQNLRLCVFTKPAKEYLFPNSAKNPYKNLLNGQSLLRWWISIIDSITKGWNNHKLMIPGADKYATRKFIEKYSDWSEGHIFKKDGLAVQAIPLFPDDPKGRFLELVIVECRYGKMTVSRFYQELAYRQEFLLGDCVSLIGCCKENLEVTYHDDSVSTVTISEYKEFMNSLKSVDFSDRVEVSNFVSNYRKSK
CSC inhib: cancer stem cell viability inhibitors, primary screen, luminescence; cancer stem cell-like cells viability; inhibition, % at 7.5 µM; 1.1% of 300,000 active; in the data active = inhibition above about 75%; tested in HMLE shEcad cells
PfHsp90 yeast 2: growth inhibition of PfHsp90-expressing yeast, primary screen, antimalarial PfHsp90 inhibitor project, S. cerevisiae, BacTiter-Glo luminescence, single point, set 2. BacTiter-Glo ATP, 48 h; yeast lacking PDR1 and PDR3 efflux regulators. inhibition, % at 9.4 µM. 0.32% of 310,000 active. AID 504621, 2011;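 active = every replicate shows inhibition above about 80%, whatever the replicate mean, limit read from the data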;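 also: 0% = DMSO neutral controls and 100% = 20 µM radicicol positive controls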
SKKanGAS inh: S. pyogenes SKKanGAS growth inhibitors in kanamycin, primary screen, streptokinase expression inhibitor project, SKKanGAS strain, BacTiter-Glo luminescence | 6 h | inhibition, % at 7.5 µM | 1.3% of 300,000 active | AID 1662, 2009;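 active = mean replicate score, as percent of positive control median, at least 50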;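 also: strain carries kanamycin resistance gene driven by streptokinase promoter and grows in 40 µg/ml kanamycin; loss of luminescence reflects streptokinase promoter inhibition or plain growth inhibition; 0% = median of DMSO wells and 100% = positive control at its reference dose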
The depositor's hits bear a star; ? = inconclusive; . = not tested or not shown.

SMILES | FN deposition inh | PglD inh | Rtt109 Vps75 | CSC inhib | PfHsp90 yeast 2 | SKKanGAS inh
O=c1cc(NS(=O)(=O)c2ccccc2)nc(SCc2ccc(Cl)cc2)[nH]1 | 8.8 | 2.6 | 11.3 | 88.0* | -17.2 | .
O=c1cc(-c2ccccc2Cl)oc2cccc(O)c12 | 8.3 | -1.5 | 7.0 | -4.3 | -12.0 | 18.5
COc1cc(Br)cc(/C=N/NC(=O)Cc2ccccc2)c1O | -0.2 | . | -0.9 | 10.3 | 5.5 | 109.2*
Cc1ccc(CN2C(=O)c3ccccc3NC2c2cc(Br)ccc2O)cc1 (stereo not drawn) | 9.5 | -0.7 | -10.4 | 110.0* | -5.7 | 104.1*
CC(C)CNC1CS(=O)(=O)CC1O (stereo not drawn) | 7.9 | -1.9 | -8.7 | -3.1 | -0.8 | -6.5
CC(C)(C)c1ccc(C(=O)CC(Sc2ccc(Cl)cc2)C(=O)O)cc1 (stereo not drawn) | 1.8 | . | 126.0* | 79.5* | 81.3* | 1.2
O=[N+]([O-])c1ccc(/C=N/n2c(CO)nc3ccccc32)s1 | 2.7 | 5.2 | -4.8 | -0.1 | -4.3 | 12.0
CC(C)CCNC(=O)C1CCN(S(=O)(=O)c2ccc3c(c2)CC(C)N3C(=O)C2CCC2)CC1 (stereo not drawn) | -1.9 | 0.0 | 93.7* | -8.7 | -4.7 | -1.9
O=C(CCC1CCCC1)c1c(O)c2ccccc2oc1=O | 5.5 | 0.5 | -2.2 | 40.3 | 8.4 | 54.2*
CC(=O)N(c1ccccc1C)C1CCCC1 | -1.2 | 1.4 | -2.6 | 0.6 | -1.2 | -5.0
CSc1nc(O)c(/C=C2\C=Nc3ccccc32)[nH]1 | 6.7 | . | 5.1 | -14.4 | -1.9 | -19.1
Cc1ccccc1OCC(O)CNC1CCC(NCC(O)COc2ccccc2C)CC1 (stereo not drawn) | 7.6 | 2.6 | -12.5 | 108.8* | -8.5 | 2.3
CNC[C@@H]1Oc2cc(C#CC3(O)CCCC3)ccc2S(=O)(=O)N([C@H](C)CO)C[C@H]1C | 8.1 | 8.4 | . | . | . | .
Cc1ccc2nc(Nc3nc(C)cc(-c4ccccc4)n3)[nH]c(=O)c2c1 | -4.2 | -4.9 | -4.8 | 3.4 | 10.7 | 85.9*
O=Cc1ccc(O)c2ncccc12 | . | 2.3 | 10.7 | . | 123.8* | 32.5
CCn1cc(C(=O)O)c(=O)c2cc(F)c(N3CCN(C(=S)NC(=O)c4cc(OC)cc(OC)c4)CC3)cc21 | -3.6 | -2.5 | 2.7 | -12.2 | 2.1 | ?
O=c1[nH]c2ccccc2nc1-c1ccccc1 | -11.4 | 0.6 | 2.8 | 0.3 | -40.2 | 1.0
Cn1c2ccccc2c(=O)c2cc(C#Cc3cccc(N)c3)ccc21 | . | -2.4 | 5.1 | 49.9 | -3.8 | .
CO[C@H]1CN(C)C(=O)c2ccc(NS(=O)(=O)C3CCCCC3)cc2OC[C@@H](C)NC[C@H]1C | 0.9 | 0.7 | . | . | . | .
O=C(N/N=C/C=C/c1ccccc1)c1n[nH]c2c1CCC2 | . | -0.3 | -1.2 | 77.1* | -7.5 | -3.4
O=C(Nc1ccc(Cl)cc1)N1CCN(c2ccc3nnc(-c4ccc(F)cc4)n3n2)CC1 | 0.4 | 5.5 | -13.3 | 46.5 | 2.7 | 63.3*
COc1ccc([N+](=O)[O-])cc1Nc1c2ccccc2nc2ccccc12 | 16.2 | 4.3 | 0.5 | 130.7* | -1.9 | 2.3
CCNC(=O)C[C@H]1CC[C@H]2[C@@H](COC[C@H](O)CN2C(=O)Nc2c(C)noc2C)O1 | -16.5 | 0.1 | . | . | . | .
C[C@H](NC(=O)C[C@H]1C=C[C@H](NC(=O)C2CCOCC2)[C@H](CO)O1)c1ccccc1 | . | -2.2 | . | . | . | .
O=C1C=C(Nc2ccccc2)c2ccccc2C1=O | 10.9 | . | 2.1 | . | -7.6 | 68.1*
SMILES | FN deposition inh | PglD inh | Rtt109 Vps75 | CSC inhib | PfHsp90 yeast 2 | SKKanGAS inh
CC(=O)N(C)C[C@@H]1Oc2ncc(/C=C/c3ccccc3)cc2C(=O)N([C@H](C)CO)C[C@H]1C | 7.8 | 2.6 | . | . | . | .
CCOCCCNC1=C(Cl)C(=O)c2ccccc2C1=O | 5.7 | . | -3.9 | 23.8 | 107.4* | -4.7
CN1CCN(C2Cc3ccc(F)cc3Sc3cc(F)c(Cl)cc32)CC1 (stereo not drawn) | 7.6 | -3.6 | -5.2 | 100.8* | 16.9 | 97.3*
COc1ccc(CNC(=O)c2c(C)oc3c2C(=O)c2ccccc2C3=O)cc1 | 6.5 | -2.6 | -3.6 | 99.5* | -20.0 | 86.8*
COc1ccc(NC(=O)CSc2nc3nc(-c4cccs4)cc(C(F)(F)F)c3c(=O)[nH]2)c(OC)c1 | . | -0.1 | -15.9 | 13.8 | -5.2 | 54.4*
CCCCSc1ccc2nc(-c3ccc(C#N)cc3)cn2c1 | . | -2.8 | 3.9 | 23.3 | -10.2 | 53.6*
CC1(C)CCC[C@]2(C)[C@H]3Cc4cc(O)ccc4O[C@]3(C)CC[C@@H]12 | 16.5 | 1.9 | 5.6 | 130.0* | 0.8 | .
CCN(C(=O)COC(=O)/C=C/c1cccc(Br)c1)C1CCS(=O)(=O)C1 (stereo not drawn) | 4.4 | -3.1 | -1.0 | 11.2 | -2.4 | -9.8
Cc1ccn2c(NC3CCCCC3)c(-c3cccc(-c4cccc(Cl)c4)c3)nc2c1 | -5.0 | 4.7 | -2.9 | 102.4* | -14.3 | 32.0
COc1ccc(/C=N/n2c(=O)[nH]c3c([nH]c4ccc(Br)cc43)c2=O)cc1CN1CCOCC1 | -11.0 | 1.4 | 1.9 | -15.8 | -24.5 | 5.9
CCOC(=O)c1ccc(NC(=S)N2CCSC2c2c(F)cc(F)cc2F)cc1 (stereo not drawn) | 5.1 | . | 3.6 | 24.2 | -5.2 | 5.1
C[C@H]1CCCCO[C@H](CN(C)C(=O)CCC(F)(F)F)[C@@H](C)CN([C@@H](C)CO)C(=O)c2cc(NC(=O)c3ccccc3)ccc2O1 | 1.2 | -3.1 | . | . | . | .
NCC(c1ccc(Cl)cc1Cl)c1c[nH]c2ccccc12 (stereo not drawn) | -4.3 | -4.7 | -0.3 | 94.8* | 1.1 | 0.0
CC(=O)O[C@H]1C[C@@]2(C)[C@@H](C[C@@H](O)[C@H]3[C@@]4(C)CC[C@@H](O)[C@@H](C)C4CC[C@@]32C)/C1=C(\CCC=C(C)C)C(=O)O (stereo partly drawn) | -2.6 | 1.3 | 16.1 | . | 5.1 | 73.4*
C[C@H]1CN([C@@H](C)CO)C(=O)c2c(c3ccccc3n2C)-c2ccccc2CO[C@@H]1CN(C)Cc1ccc(F)cc1 | -2.4 | . | . | . | . | .
Fc1cccc(CSc2ccc(-c3ccc4c(c3)OCO4)nn2)c1 | 7.6 | 0.4 | 8.6 | 61.2 | -28.7 | -3.7
Cc1cccc2cc(CN(Cc3nnnn3C3CCCCC3)C3CCCC3)c3nnnn3c12 | -4.7 | -0.5 | -1.0 | 7.3 | 104.5* | 12.7
N=c1c2c(ncn1CCCO)Oc1c(ccc3ccccc13)C2c1ccccc1 (stereo not drawn) | 9.9 | . | -5.5 | 49.7 | 3.5 | 0.4
COc1ccc(NC(=O)Nc2ccc3c(c2)C(=O)N([C@H](C)CO)C[C@@H](C)[C@@H](CN(C)Cc2ccc4c(c2)OCO4)OCCCC[C@@H](C)O3)cc1 | . | -0.1 | . | . | . | .
Cc1cc(O)c(C(C)C)cc1C1(c2cc(C(C)C)c(O)cc2C)OC(=O)c2ccccc21 | 1.9 | 4.6 | 19.9 | 150.1* | 4.3 | 84.3*
Cc1cccc(C)c1OCC(=O)NC1CC1 | 8.6 | -3.9 | 1.6 | -1.8 | -8.8 | -4.7
O=C1/C(=C/c2ccc(C(=O)O)cc2)CCC/C1=C\c1ccc(C(=O)O)cc1 | 3.2 | -10.3 | -6.8 | -4.8 | 6.0 | 4.4
Cc1ccc(NC(=O)OCc2cc(-c3ccccc3)on2)cc1 | 2.9 | . | 55.8* | 11.3 | -8.3 | 4.3
Cc1ccc(/C=N/NC(=O)Cc2ccc(Cl)cc2)c(O)c1 | 16.6 | -1.5 | -7.5 | 55.7 | -6.1 | 100.8*
